The values that follow come from ChEMBL document CHEMBL2034945, “Bioactive quassinoids from the seeds of Brucea javanica” (J Nat Prod, 2012).

Common to all, as to type: functional, cell-based
One assay has as its system A549. The experiment in a line: Cytotoxicity against human A549 cells by MTT assay. In outline: (§1)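 Colorimetric MTT assay on human cancer lines: HCT-8 colon, HepG2 hepatoma, BGC-823 gastric, A549 lung epithelial and SKOV3 ovarian. Paclitaxel was the positive control. IC50 was reported.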
Another assay deals with HepG2. Kind of assay: Cytotoxicity against human HepG2 cells by MTT assay. In outline: as §1
(In general: Tetrazolium assays rely on reduction of a dye to a coloured formazan, in cell work by metabolically active cells.)

The test system of another assay is SK-OV-3. Kind of assay: Cytotoxicity against human SKOV3 cells by MTT assay. In outline:
as §1

Another assay concerns BGC-823. The experiment in a line: Cytotoxicity against human BGC823 cells by MTT assay. In outline: as §1
For the next assay, the system named is HCT-8. The experiment in a line: Cytotoxicity against human HCT8 cells by MTT assay. In outline: as §1
A short description of assay [1]: Antiinflammatory activity in rat polymorphonuclear leukocytes assessed as inhibition of LPS-stimulated nitric oxide production after 20 mins by Griess method. In outline:
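Rat polymorphonuclear leukocytes were stimulated with LPS, and nitric oxide in the culture supernatant was measured by Griess reaction. Supernatant or sodium nitrite standard was mixed 1:1 with Griess reagent (0.1% N-(1-naphthyl)ethylenediamine dihydrochloride plus 1% sulfanilamide in 5% phosphoric acid, combined within 1 h of preparation). After 20 min at room temperature, absorbance was read at 540 nm. Dexamethasone was the positive control. IC50 was reported.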
(Griess reagent forms a coloured azo dye with nitrite.)

The structures appear in SMILES notation.

Usually IC50 stands for the point on the concentration scale where inhibition reaches its midpoint. Turning to `COC(=O)[C@@]12OC[C@]34[C@H]([C@@H](O)[C@@H]1O)[C@@]1(C)C=C(O[C@@H]5O[C@H](CO)[C@@H](O)[C@H](O)[C@H]5O)C(=O)[C@@H](C)[C@@H]1C[C@H]3OC(=O)[C@H](OC(=O)C=C(C)C)[C@@H]24` [BRUCEOSIDE A], the IC50 with A549, in the assay on HepG2, in the assay on SK-OV-3, with BGC-823 and in the assay on HCT-8 was over 10 µM throughout.
Consider `COC(=O)[C@@]12OC[C@]34[C@H]([C@@H](O)[C@@H]1O)[C@@](C)(CC(=O)O)[C@H]([C@@H](C)C(=O)O)C[C@H]3OC(=O)[C@H](OC(=O)C=C(C)C)[C@@H]24` [JAVANIC ACID A], for which the IC50 in the assay on A549, in the assay on HepG2, in the assay on SK-OV-3, in the assay on BGC-823 and in the assay on HCT-8 was over 10 µM each time.
For `CC1=CC(=O)[C@@H](O)[C@]2(C)[C@H]3[C@@H](O)[C@H](O)[C@@]4(CO)OC[C@@]35[C@@H](C[C@@H]12)OC(=O)[C@H](O)[C@]54O` [BRUCEINE H], the IC50 stood at 9.3 µM in the assay with A549; 2.8 µM with HepG2; 0.33 µM in the assay with SK-OV-3; 2.1 µM with BGC-823; 1.3 µM with HCT-8.
For `COC(=O)[C@@]12OC[C@@]34[C@@H](CC5=C(C)C(=O)C(O)=C[C@]5(C)[C@H]3[C@@H](O)[C@@H]1O)OC(=O)[C@H](OC(=O)C=C(C)C)[C@@H]24` [DEHYDROBRUSATOL], the IC50 in the assay with A549 was 7.3 µM; with HepG2, 3.3 µM; in the assay with SK-OV-3, 2.5 µM; with BGC-823 it was 4.8 µM; in the assay on HCT-8, over 10 µM.
As for `COC(=O)[C@@H](C)[C@@H]1C[C@H]2OC(=O)[C@H](OC(=O)C=C(C)C)[C@H]3[C@]4(C(=O)OC)OC[C@]23[C@H]([C@@H](O)[C@@H]4O)[C@@]1(C)CC(=O)O`, the IC50 with A549, with HepG2, with SK-OV-3, with BGC-823 and with HCT-8 was over 10 µM throughout.
With `COC(=O)[C@@]12OC[C@]34[C@H]([C@@H](O)[C@@H]1O)[C@@]1(C)CC(=O)C(O)=C(C)[C@@H]1C[C@H]3OC(=O)[C@H](OC(C)=O)[C@@H]24` [BRUCEINE B], the IC50 with A549 is 1.3 µM; in the assay on HepG2 it was 0.81 µM; in the assay with SK-OV-3, 0.12 µM; in assay [1] it was 1.9 µM; with BGC-823 it was 0.81 µM; with HCT-8, 2 µM.
On to `CC1=CC(=O)[C@@H](O)[C@]2(C)[C@H]3[C@@H](O)[C@H](O)[C@]4(C)OC[C@@]35[C@@H](C[C@@H]12)OC(=O)[C@H](O)[C@]54O` [BRUCEINE D], for which the IC50 is 3.9 µM with A549; 1.2 µM in the assay with HepG2; 0.76 µM with SK-OV-3; 1.2 µM in the assay on BGC-823; 2 µM in the assay with HCT-8.
`CC(=O)O[C@H]1C(=O)[C@@]2(C)[C@H]([C@H](OC(=O)c3ccccc3)[C@]3(O)C[C@H](OC(=O)[C@H](O)[C@@H](NC(=O)c4ccccc4)c4ccccc4)C(C)=C1C3(C)C)[C@]1(OC(C)=O)CO[C@@H]1C[C@@H]2O` [PACLITAXEL] showed an IC50 in the assay with SK-OV-3 of under 0.0001 µM.
For the compound `CC(=O)[C@@H]1C[C@H]2OC(=O)[C@H](OC(=O)C=C(C)C)[C@H]3[C@]4(C(=O)O)OC[C@]23[C@H]([C@@H](O)[C@@H]4O)[C@@]1(C)CC(=O)O` [BRUCEANIC ACID F], the IC50 in the assay on A549, in the assay on HepG2, in the assay on SK-OV-3, with BGC-823 and with HCT-8 was over 10 µM in each case.
For the compound `CC1=C[C@H](O)[C@@H](O)[C@]2(C)[C@H]3[C@@H](O)[C@H](O)[C@@]4(C)OC[C@@]35[C@@H](C[C@@H]12)OC(=O)[C@H](O)[C@]54O` [BRUCEINE E], the IC50 in the assay with A549 is over 10 µM; in the assay with HepG2, 2.9 µM; in the assay on SK-OV-3, 2.2 µM; in assay [1], 5 µM; in the assay on BGC-823, 2.2 µM; in the assay on HCT-8, 6.7 µM.
In the case of `COC(=O)[C@]12OC[C@@]34[C@H](C[C@H]5[C@H](C)C(=O)C(O[C@@H]6O[C@H](CO)[C@@H](O)[C@H](O)[C@H]6O)=C[C@]5(C)[C@H]3[C@@H](O)[C@@H]1O)OC(=O)[C@H](OC(=O)/C=C(\C)C(C)C)[C@@H]24` [BRUCEANTINOSIDE A], the IC50 in the assay on A549, in the assay with HepG2, in the assay with SK-OV-3, with BGC-823 and with HCT-8 was over 10 µM throughout.
Turning to `COC(=O)[C@@]12OC[C@]34[C@H]([C@@H](O)[C@@H]1O)[C@@]1(C)C[C@H](O)C(=O)[C@@H](C)[C@@H]1C[C@H]3OC(=O)[C@H](OC(=O)C=C(C)C)[C@@H]24` [JAVANICOLIDE H], the IC50 with A549 is 0.95 µM; in the assay on HepG2, over 10 µM; with SK-OV-3, 0.23 µM; in the assay with BGC-823, 0.52 µM; in the assay on HCT-8, over 10 µM.
For the compound `COC(=O)[C@@]12OC[C@]34[C@H]([C@@H](O)[C@@H]1O)[C@@]1(C)CC(=O)[C@H](O)[C@@H](C)[C@@H]1C[C@H]3OC(=O)[C@H](OC(=O)C=C(C)C)[C@@H]24` [JAVANICOLIDE E], the IC50 with A549 is 6.36 µM; with HepG2 it was over 10 µM; in the assay on SK-OV-3, 1.49 µM; in the assay with BGC-823 it was 1.43 µM; in the assay with HCT-8, over 10 µM.
On to `C[C@@H]1C[C@H]2[C@@H]3CCC4=CC(=O)C=C[C@]4(C)[C@@]3(F)[C@@H](O)C[C@]2(C)[C@@]1(O)C(=O)CO` [DEXAMETHASONE], for which, in assay [1], the IC50 was determined as 0.0023 µM.
For the compound `COC(=O)C[C@]1(C)[C@H]2[C@@H](O)[C@H](O)[C@@]3(C(=O)OC)OC[C@@]24[C@@H](C[C@H]1C(C)=O)OC(=O)[C@H](OC(=O)C=C(C)C)[C@@H]34` [BRUCEANIC ACID E METHYL ESTER], the half-inhibitory concentration (IC50) in the assay with A549, in the assay on HepG2, in the assay on SK-OV-3, in the assay on BGC-823 and in the assay with HCT-8 was over 10 µM in each case.
`COC(=O)[C@@]12OC[C@]34[C@H]([C@@H](O)[C@@H]1O)[C@@](C)(CC(=O)O)[C@H](C(C)=O)C[C@H]3OC(=O)[C@H](OC(=O)C=C(C)C)[C@@H]24` [BRUCEANIC ACID E]: the IC50 in the assay with A549, with HepG2, with SK-OV-3, in the assay with BGC-823 and in the assay with HCT-8 was over 10 µM each time.
